Consider 27 compounds from ChEMBL document CHEMBL1157775, “Novel hexahydropyrrolo[3,4-c]pyrrole CCR5 antagonists” (Bioorg Med Chem Lett, 2010).

A short description of data set [1]: Intrinsic clearance in rat liver microsomes assessed per mg of protein. The format is ADME, Microsome. The method in brief:
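Rat liver microsomes. Intrinsic clearance is expressed per mg protein. Values ≥90 µl/min were taken as high clearance.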
A general note: Liver microsomes are vesicles of endoplasmic reticulum, rich in cytochrome P450 enzymes.

The subject of data set [2] is Human immunodeficiency virus 1. The data set can be described thus: Antiviral activity against HIV1 NL4-3 infected in human JC53-BL cells assessed as luciferase activity after 3 days post infection. The conditions noted are these: Human immunodeficiency virus 1, NL4-3, JC53BL, 72 h. Format: functional, organism-based. The method in brief: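 Pseudotyped virus in culture supernatant was harvested after 2 days. It was used to infect JC53-BL reporter cells. Luciferase reporter activity was read 3 days post-infection. IC50 in nM is reported as the mean of two experiments.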

A short description of data set [3]: Intrinsic clearance in human liver microsomes assessed per mg of protein. Format: ADME, Microsome. An outline of the steps:
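Human liver microsomes. Intrinsic clearance is expressed as µl/min/mg protein.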

Data set [4] concerns the target C-C chemokine receptor type 5 (Homo sapiens, UniProt P51681). The data set can be described thus: Binding affinity at CCR5 receptor by radiolabeled RANTES binding assay.
Data set [5] can be described thus: Permeability from apical to basolateral side of human Caco-2 cells after 21 days. The conditions noted are these: read-out: permeability. Format: ADME, cell-based. Background: Caco-2 monolayers are a common model of the intestinal barrier.
The test system of a further data set is Caco-2. The data set can be described thus: Efflux ratio of permeability from basolateral to apical over apical to basolateral side in human Caco-2 cells after 21 days. As to conditions: caco-2, 504 h.
Data set [6] is described as follows: Clearance in rat at 1 mg/kg, iv. On the set-up: dose 1 mg/kg, route intravenous. As to conditions: in vivo. Format: ADME, organism-based. The method in brief: (§1)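 Rat PK. Single IV dose of 1 mg/kg and oral dose of 10 mg/kg. Oral AUC (ng·h/mL) and %F were derived from the PO arm. Clearance (mL/min/kg) was taken from the IV arm.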
Data set [7] is described as follows: Oral bioavailability in rat at 10 mg/kg. Format: ADME, organism-based. The conditions noted are these: in vivo. The method in brief: as §1
Data set [8] can be described thus: AUC in rat at 10 mg/kg, po. The format is ADME, organism-based. On the set-up: dose 10 mg/kg, route oral. The conditions noted are these: plasma. An outline of the steps:
as §1

A short description of data set [9]: AUC in dog at 10 mg/kg, po. Format: ADME, organism-based, Canis lupus familiaris. On the set-up: dose 10 mg/kg, route oral. The conditions noted are these: plasma. An outline of the steps: (§2)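 Dog PK. Single IV dose of 1 mg/kg, then an oral dose of 10 mg/kg; one case used 1 mg/kg both IV and PO. AUC and %F were determined after the oral dose. Clearance (ml/min/kg) was determined from the IV dose.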

Data set [10] can be described thus: Oral bioavailability in dog at 10 mg/kg. Format: ADME, organism-based, Canis lupus familiaris. As to conditions: in vivo. An outline of the steps: as §2
Data set [11] can be described thus: Intrinsic clearance in dog liver microsomes assessed per mg of protein. Format: ADME, Canis lupus familiaris, Microsome.
The nature of data set [12]: Clearance in dog at 1 mg/kg, iv. More on the design: dose 1 mg/kg, route intravenous. Format: ADME, organism-based, Canis lupus familiaris. As to conditions: in vivo. The method in brief:
as §2

Some results are limits rather than exact numbers.

C-C chemokine receptor type 5, sequence (P51681 whole entry): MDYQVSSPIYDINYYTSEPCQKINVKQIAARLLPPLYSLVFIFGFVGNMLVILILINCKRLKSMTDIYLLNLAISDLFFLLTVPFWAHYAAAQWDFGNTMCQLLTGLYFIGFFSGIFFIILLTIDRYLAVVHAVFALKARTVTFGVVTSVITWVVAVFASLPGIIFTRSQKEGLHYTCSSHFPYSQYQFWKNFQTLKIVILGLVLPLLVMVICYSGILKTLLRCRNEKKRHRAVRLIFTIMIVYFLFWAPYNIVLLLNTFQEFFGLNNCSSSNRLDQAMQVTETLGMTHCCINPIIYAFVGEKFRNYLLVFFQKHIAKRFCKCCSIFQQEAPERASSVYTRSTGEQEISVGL

One may read the microsomal CLint as the capacity of the preparation to metabolise the compound, expressed as a volume cleared per time. Low values mean slow turnover, high ones rapid turnover. Usually IC50 stands for the concentration needed to halve the response being measured. Regarding `Cc1ncnc(C)c1C(=O)N1C[C@H]2CN(CC[C@H](NC(=O)CC3CC(F)(F)C3)c3ccccc3)C[C@H]2C1`, the microsomal CLint in [1] worked out at 61 µL/min/mg; in [3], 60 µL/min/mg. The IC50 in [2] was 3 nM; in [4] it was 20 nM.

Consider `Cc1cccc(C)c1C(=O)N1C[C@H]2CN(CC[C@H](NC(=O)C3CCC(F)(F)CC3)c3ccccc3)C[C@H]2C1`, for which the IC50 is 9 nM in data set [2] and 4 nM in [4].

For the compound `Cc1ncnc(C)c1C(=O)N1C[C@H]2CN(CC[C@H](NC(=O)CC3CCC(F)(F)CC3)c3cccc(F)c3)C[C@H]2C1`, the microsomal CLint came to 24 µL/min/mg in data set [1] and 113 µL/min/mg in data set [3]. The IC50 in data set [2] was 1.1 nM; in data set [4], 12 nM.

For `Cc1cc[n+]([O-])c(C)c1C(=O)N1C[C@H]2CN(CC[C@H](NC(=O)C3CCCC3)c3ccccc3)C[C@H]2C1`, the microsomal CLint amounted to 12 µL/min/mg in data set [1] and 6 µL/min/mg in data set [3]. Moreover, the results for the IC50 in [2] and in [4] were 19 nM and 44 nM, respectively. Further, the Papp A→B in [5] came to 0.1 ×10⁻⁶ cm/s. In addition, the Ratio with Caco-2 worked out at 300.

Regarding `Cc1cccc(C)c1C(=O)N1C[C@H]2CN(CC[C@H](NC(=O)C3CCOC3)c3ccccc3)C[C@H]2C1` (some centres undefined), the 50% inhibitory concentration (IC50) came to 101 nM in [2] and 15 nM in data set [4].

As for `Cc1cccc(Cl)c1C(=O)N1C[C@H]2CN(CC[C@H](NC(=O)C3CCCC3)c3ccccc3)C[C@H]2C1`, the values for the half-maximal inhibitory concentration (IC50) in data set [2] and in data set [4] were 3 nM and 9 nM, respectively. In data set [3], this compound gave a microsomal CLint of 264 µL/min/mg.

Consider `Cc1cccc(C)c1C(=O)N1C[C@H]2CN(CC[C@H](NC(=O)C3CCCCC3)c3ccccc3)C[C@H]2C1`, for which the IC50 in data set [2] came to 30 nM; in data set [4] it was 3 nM.

As to `CC(=O)N[C@@H](CCN1C[C@@H]2CN(C(=O)c3c(C)cccc3C)C[C@@H]2C1)c1ccccc1`, the IC50 in [2] came to 132 nM; in data set [4], 15 nM.

With `Cc1cc(F)cc(C)c1C(=O)N1C[C@H]2CN(CC[C@H](NC(=O)C3CCCC3)c3ccccc3)C[C@H]2C1`, the microsomal CLint in data set [1] is 517 µL/min/mg; in data set [3], 236 µL/min/mg. Besides, the IC50 worked out at 3 nM in data set [2] and 6 nM in data set [4].

Take `CCO/N=C(\c1ccc(Br)cc1)C1CCN(C2(C)CCN(C(=O)c3c(C)cccc3C)CC2)CC1`: the IC50 worked out at 4 nM in [2] and 6 nM in data set [4].

For the compound `Cc1ncnc(C)c1C(=O)N1C[C@H]2CN(CC[C@H](NC(=O)CC3CC(F)(F)C3)c3cc(F)cc(F)c3)C[C@H]2C1`, the IC50 in data set [2] amounted to 41 nM; in [4], 30 nM. Moreover, the microsomal CLint in data set [3] is 45 µL/min/mg.

Turning to `Cc1cc(=O)[nH]c(C)c1C(=O)N1C[C@H]2CN(CC[C@H](NC(=O)C3CCCC3)c3ccccc3)C[C@H]2C1`, the microsomal CLint in data set [1] and in data set [3] was 25 µL/min/mg throughout. For the same compound, the IC50 in data set [2] amounted to 6 nM; in data set [4], 30 nM. For the same compound, in [5], the Papp A→B worked out at 0.5 ×10⁻⁶ cm/s. For the same compound, the Ratio in the data set on Caco-2 is recorded as 5.

By clearance is commonly meant a measure of how efficiently the substance is removed, as volume per time. Low readings indicate a low capacity for elimination, high ones a high capacity for elimination. The AUC is concentration integrated over time. Lower therefore signals low exposure. With `Cc1cccc(C)c1C(=O)N1C[C@H]2CN(CC[C@H](NC(=O)C3CCCC3)c3ccccc3)C[C@H]2C1`, the microsomal CLint amounted to 322 µL/min/mg in data set [1] and 256 µL/min/mg in data set [3]. The same compound registered a clearance in [6] of 134 mL/min/kg. The IC50 in data set [2] worked out at 7 nM; in [4], 6 nM. Besides, the bioavailability in [7] was 2.7%. The Papp A→B in data set [5] was found to be 4 ×10⁻⁶ cm/s. The Ratio in the data set on Caco-2 was determined as 5. Moreover, in data set [8], the AUC worked out at 31 ng·h/mL.

On to `Cc1ccnc(C)c1C(=O)N1C[C@H]2CN(CC[C@H](NC(=O)C3CCCC3)c3ccccc3)C[C@H]2C1`, for which the microsomal CLint turned out to be 89 µL/min/mg in data set [1] and 67 µL/min/mg in data set [3]. For the same compound, in data set [6], the clearance stood at 151 mL/min/kg. The bioavailability in data set [7] was 6.4%. This compound had an IC50 in data set [4] of 7 nM. For the same compound, the Papp A→B in data set [5] was found to be 4 ×10⁻⁶ cm/s. In addition, the AUC in [8] was determined as 65 ng·h/mL.

In the case of `Cc1ncnc(C)c1C(=O)N1C[C@H]2CN(CC[C@H](NC(=O)C3CCCC3)c3ccccc3)C[C@H]2C1`, the microsomal CLint was 51 µL/min/mg in [1] and 35 µL/min/mg in [3]. This compound registered a clearance in [6] of 131 mL/min/kg. Also, in data set [7], the bioavailability worked out at 17%. Further, the IC50 in data set [4] stood at 14 nM. Also, the Papp A→B in data set [5] was determined as 1.3 ×10⁻⁶ cm/s. The compound further registered an exposure (AUC) in data set [8] of 309 ng·h/mL.

As for `COc1cc(C)c(C(=O)N2C[C@H]3CN(CC[C@H](NC(=O)C4CCCC4)c4ccccc4)C[C@H]3C2)c(C)c1`, the microsomal CLint in data set [1] came to 236 µL/min/mg; in [3], 241 µL/min/mg. Also, the IC50 in [2] stood at 0.4 nM; in [4] it was 26 nM. Also, the Papp A→B in [5] was 33 ×10⁻⁶ cm/s. Moreover, the Ratio in the data set on Caco-2 amounted to 2.

As for `Cc1ncnc(C)c1C(=O)N1C[C@H]2CN(CC[C@H](NC(=O)CC3CCC(F)(F)CC3)c3ccccc3)C[C@H]2C1`, the microsomal CLint amounted to 46 µL/min/mg in data set [1], 83 µL/min/mg in [3] and 30 µL/min/mg in data set [11]. For the same compound, the values for the AUC in data set [9] and in [8] were 4210 ng·h/mL and 215 ng·h/mL, respectively. Besides, the clearance in data set [6] came out at 99 mL/min/kg; in [12], 44 mL/min/kg. For the same compound, the IC50 in data set [2] came to 6 nM; in [4], 27 nM. In addition, the figures for the bioavailability in [7] and in data set [10] were 15% and 103%, respectively.

`Cc1cccc(C)c1C(=O)N1C[C@H]2CN(CC[C@H](NC(=O)c3ccccc3)c3ccccc3)C[C@H]2C1`: the IC50 in data set [2] amounted to 124 nM; in [4], 8 nM.

Turning to `Cc1cccc(C)c1C(=O)N1C[C@H]2CN(CC[C@H](NC(=O)C(C)C)c3ccccc3)C[C@H]2C1`, the concentration for half-maximal inhibition (IC50) in [2] came out at 100 nM; in data set [4], 11 nM.

Consider `Cc1nnc(C(C)C)n1[C@H]1C[C@H]2CC[C@@H](C1)N2CC[C@H](NC(=O)C1CCC(F)(F)CC1)c1ccccc1` [MARAVIROC], for which the IC50 in data set [2] came to 3 nM.

In the case of `Cc1cc(C#N)nc(C)c1C(=O)N1C[C@H]2CN(CC[C@H](NC(=O)C3CCCC3)c3ccccc3)C[C@H]2C1`, the microsomal CLint turned out to be 144 µL/min/mg in data set [1] and 227 µL/min/mg in data set [3]. This compound also had an IC50 in data set [4] of 12 nM. Further, the Papp A→B in data set [5] was 3 ×10⁻⁶ cm/s.

For `Cc1ncnc(C)c1C(=O)N1C[C@H]2CN(CC[C@H](NC(=O)CC3CC(F)(F)C3)c3cccc(C#N)c3)C[C@H]2C1`, the microsomal CLint worked out at 31 µL/min/mg in [1] and 30 µL/min/mg in data set [3]. Further, the 50% inhibitory concentration (IC50) in [2] stood at 203 nM; in data set [4], 34 nM.

In the case of `CC(=O)N1C[C@H]2CN(CC[C@H](NC(=O)C3CCCC3)c3ccccc3)C[C@H]2C1`, the figures for the IC50 in [2] and in data set [4] were > 1000 nM and 465 nM, respectively.

As for `Cc1noc(C)c1C(=O)N1C[C@H]2CN(CC[C@H](NC(=O)C3CCCC3)c3ccccc3)C[C@H]2C1`, the IC50 in [2] came out at 545 nM; in data set [4] it was 19 nM.

Turning to `Cc1cccc(C)c1C(=O)N1C[C@H]2CN(CC[C@H](NC(=O)c3ccoc3)c3ccccc3)C[C@H]2C1`, the IC50 amounted to 85 nM in data set [2] and 18 nM in data set [4].

On to `Cc1cccc(C)c1C(=O)N1C[C@H]2CN(CC[C@H](NC(=O)C3CCC3)c3ccccc3)C[C@H]2C1`, for which the IC50 was 39 nM in [2] and 7 nM in data set [4].

In the case of `O=C(N[C@@H](CCN1C[C@@H]2CN(C(=O)c3c(Cl)cccc3Cl)C[C@@H]2C1)c1ccccc1)C1CCCC1`, the IC50 turned out to be 92 nM in data set [2] and 14 nM in data set [4]. This compound also had a microsomal CLint in [3] of 389 µL/min/mg.
